What was measured:
[1] = (§1) Selectivity index, ratio of CC50 for African green monkey Vero-B cells infected with Dengue virus serotype 2 assessed as inhibition of cell growth to EC50 for Dengue Virus serotype 2 infected in Vero-B cells assessed as inhibition of virus-induced cytopathogenic effect incubated for 7 days by methylene blue staining based visual analysis; format: toxicity; conditions: read-out: Ratio CC50/EC50
[2] = as §1, with “Yellow fever” for “Dengue”, “virus” for “virus serotype 2”, “Yellow fever virus” for “Dengue Virus serotype 2”; format: toxicity; conditions: read-out: Ratio CC50/EC50
dengue virus type 2 = assay: Antiviral activity against Dengue virus serotype 2 infected in Vero-B cells assessed as inhibition of virus-induced cytopathogenic effect after 7 days by methylene blue staining based visual analysis; format: functional, organism-based; conditions: 168 h
Procedure, shortened: (§2)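 Dengue virus serotype 2 was tested in green monkey kidney Vero-B cells from the ECACC line. EC50 is the concentration that inhibits virus-induced CPE by 50%. CC50 is the concentration that inhibits cell growth by 50%. Values were first obtained in μg/mL and then recalculated to μM.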

[3] = Cytotoxicity against African green monkey Vero-B cells infected with Yellow fever virus assessed as inhibition of cell growth after 7 days by methylene blue staining based visual analysis; conditions: chlorocebus aethiops, time 7 day
Procedure, shortened: (§3)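 Yellow fever virus was tested in Vero-B cells of the ATCC CCL-81 line. EC50 is the concentration giving 50% inhibition of virus-induced CPE. CC50 is the concentration giving 50% inhibition of cell growth. The original μg/mL data were converted to μM.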

Yellow fever virus = assay: Antiviral activity against Yellow fever virus infected in Vero-B cells assessed as inhibition of virus-induced cytopathogenic effect after 7 days by methylene blue staining based visual analysis; format: functional, organism-based; conditions: 168 h; procedure, shortened: as §3
[4] = Cytotoxicity against African green monkey Vero-B cells infected with Dengue virus serotype 2 assessed as inhibition of cell growth after 7 days by methylene blue staining based visual analysis; conditions: chlorocebus aethiops, time 7 day; procedure, shortened: as §2

Row | Compound | selectivity ratio at 168 h [1] | selectivity ratio at 168 h [2] | other results
1 | Cc1ccc(NC(=O)c2nccnc2C(=O)Nc2ccc(C)cc2-c2cccs2)cc1 | > 235 | – | –
2 | Cc1ccc(NC(=O)c2nccnc2C(=O)Nc2ccc(F)cc2)c(-c2cccs2)c1 | – | 5 | –
3 | O=C(NCc1ccccc1-c1ccsc1)c1ccccc1C(=O)Nc1ccc(F)cc1 | 17 | 53 | EC50 (dengue virus type 2): 3 µM; CC50 at 168 h [3]: 75 µM; EC50 (Yellow fever virus): 1.4 µM; CC50 at 168 h [4]: 50 µM
4 | Cc1ccc(NC(=O)c2nccnc2C(=O)Nc2ccccc2-c2cc(C)n[nH]2)cc1 | – | > 34 | –
5 | Cc1ccc(NC(=O)c2nccnc2C(=O)Nc2ccc(C)cc2-c2ccsc2)cc1 | > 29 | – | –
6 | Cc1ccc(NC(=O)c2nccnc2C(=O)Nc2ccc(C)cc2-c2cc(C)n[nH]2)cc1 | > 235 | – | –
7 | Cc1ccc(NC(=O)c2ccccc2C(=O)Nc2ccc(C)cc2-c2ccsc2)cc1 | 41 | – | –
8 | Cc1ccc(NC(=O)c2ccccc2C(=O)Nc2ccc(F)cc2)c(-c2cc(C)n[nH]2)c1 | > 235 | – | –

Source: ChEMBL document CHEMBL4715720, “Synthetic strategy and antiviral evaluation of diamide containing heterocycles targeting dengue and yellow fever virus” (Eur J Med Chem, 2016)
